PLCb3 inh = blocks human PLC-beta3 enzyme activity. Purified PLC-beta3, fluorogenic substrate, fluorescence. Q01970. hit rate 0.18% among 370,000. inhibition, % at 12.2 µM. AID 720704; in the data active = inhibition above about 11%;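 also: 0% = median of compound wells on plate and 100% = full blocker control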
ARFGAP1 inhibitor = inhibitors of rat ARFGAP1 | Q62848 | Arfgap1-stimulated ARF1 GTP hydrolysis, GDP FP detection | inhibition, % at 16.5 µM | hit rate 0.26% among 360,000 | AID 651572;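 active = inhibition above a per-plate limit, mean inhibition of low control wells plus 3 SD, cut at about 25% in these data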;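 also: 0% = DMSO wells with enzyme and 100% = wells lacking Arfgap1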
Target sequence (Q62848 1-136 limits assumed): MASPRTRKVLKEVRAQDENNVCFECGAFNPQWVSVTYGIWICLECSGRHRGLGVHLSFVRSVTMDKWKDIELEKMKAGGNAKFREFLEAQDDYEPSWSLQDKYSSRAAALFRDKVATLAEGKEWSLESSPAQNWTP
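Repeats: one replicate per compound; assay system: rat Arfgap1 catalytic domain, aa 1-136; times: enzyme reaction 120 min at 25 °C after 20 min preincubation; detection: FP of antibody-bound GDP Alexa 633 tracer, ex 620/em 688 nm; benchmarks: high control wells lacking Arfgap1, low control full reaction with DMSO; reagent: human ARF1(Δ1-17)-GTP substrate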
HGIII-sPLA2 inh = Blocks human group III sPLA2 activity. Q9NZ20. inhibition, % at 12.2 µM. hit rate 0.56% among 370,000. QFRET BODIPY PC-A2 liposome hydrolysis, fluorescence;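 active = inhibition above mean plus 3 SD of compounds lying within the high and low control bounds, cut at about 19% in these data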;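 also: 0% = median of test compound wells and 100% = no enzyme DMSO wells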
Target sequence (Q9NZ20 whole entry, looked up): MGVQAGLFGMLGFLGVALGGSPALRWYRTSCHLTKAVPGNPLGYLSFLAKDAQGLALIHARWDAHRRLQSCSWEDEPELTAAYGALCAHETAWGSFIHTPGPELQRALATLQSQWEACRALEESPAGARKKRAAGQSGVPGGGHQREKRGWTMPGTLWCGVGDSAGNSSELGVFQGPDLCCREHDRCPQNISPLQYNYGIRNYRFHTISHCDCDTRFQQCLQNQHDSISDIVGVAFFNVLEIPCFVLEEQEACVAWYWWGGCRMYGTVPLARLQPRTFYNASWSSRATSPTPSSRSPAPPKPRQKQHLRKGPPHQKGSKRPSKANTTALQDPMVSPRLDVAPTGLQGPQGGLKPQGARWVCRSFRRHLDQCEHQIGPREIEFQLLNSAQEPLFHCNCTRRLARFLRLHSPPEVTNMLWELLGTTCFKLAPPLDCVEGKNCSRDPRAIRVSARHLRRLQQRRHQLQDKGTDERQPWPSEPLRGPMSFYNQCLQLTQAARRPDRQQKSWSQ
PLC-gamma1 inh = inhibitors of human phospholipase C gamma1; purified PLC-gamma1, fluorogenic substrate, fluorescence; inhibition, % at 12.2 µM; hit rate 0.84% among 370,000; AID 720700; in the data active = inhibition above about 9.5%
ASAP1 inh = ASAP1 ArfGAP inhibition. inhibition, % at 16.5 µM. ASAP1-stimulated ARF1 GTP hydrolysis, GDP FP detection. AID 624377. hit rate 0.19% among 360,000. Q9ULH1; in the data active = inhibition above about 25%;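 also: 0% = vehicle with enzyme and substrate and 100% = no enzyme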
sPLA2 confirm = human GIII-sPLA2 inhibition, confirmation. hit rate 34% among 2,000. AID 743280. recombinant hGIII-sPLA2, BODIPY PC-A2 QFRET fluorescence. shares compounds with HGIII-sPLA2 inh. inhibition, % at 12.2 µM;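 active = mean inhibition across triplicates above the hit cutoff set in the earlier primary screen, cut at about 19% in these data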;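 also: 0% = enzyme with DMSO and 100% = DMSO wells lacking enzyme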
BODIPY interf = counter-screen for HGIII-sPLA2 inhibitors: 535nm fluorescence interference | shares compounds with HGIII-sPLA2 inh | BODIPY FL product fluorescence interference, QFRET | inhibition, % at 12.2 µM | hit rate 8.5% among 2,000 | AID 743282;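 active = average inhibition above the solvent-only control mean plus 3 SD, cut at about 6% in these data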;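 also: 0% = DMSO with substrate plus product and 100% = DMSO with substrate alone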
535nm interf DR = interferes with 535nm fluorescence in dose response counter-screen; shares compounds with HGIII-sPLA2 inh; BODIPY FL product fluorescence interference, cell-free; IC50, µM; 240 tested, under 10 active; AID 743455;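 active = IC50 at or below 10 µM; inactive = IC50 above 10 µM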
An asterisk follows results filed as active; i = inactive; / = no result given. Sampled rows, rich in hits. Any-hit rate of the full collection: about 1.9%.

SMILES	PLCb3 inh	ARFGAP1 inhibitor	HGIII-sPLA2 inh	PLC-gamma1 inh	ASAP1 inh	sPLA2 confirm	BODIPY interf	others
Cc1onc(-c2c(Cl)cccc2Cl)c1NC(=O)NN(C)C	-8	6	9	0	0	/	/
Cc1c(Cl)c(-c2n[nH]c(=S)n2CC(C)C)nn1C	0	-10	13	1	-9	/	/
C[C@H]1[C@@H](OC(=O)NCc2ccc(Cl)c(Cl)c2)CC[C@@]23CCCN2C(=O)CCC[C@@H]13	-2	/	-12	2	/	/	/
C#CCCN([C@H](C(=O)OC)C(C)C)S(=O)(=O)c1ccccc1Br	-1	/	3	-1	/	/	/
O=C(Cc1ccccc1)NCCn1ccc2ccccc21	-5	0	-10	-2	-6	/	/
O=C(O)c1cc(S(=O)(=O)N2CCCC2)ccc1Br	0	-10	-1	-1	6	/	/
C/C(=N\NC(=O)COc1cccc(C)c1)c1ccc2ccccc2c1O	-27	-7	22*	-21	2	39*	6.0*
O=C(NC(=S)N1CCN(c2ccc(C(F)(F)F)cc2[N+](=O)[O-])CC1)c1cccs1	-8	9	31*	3	0	47*	9.5*
Nc1[nH]n(-c2ccccc2)c(=O)c1N=Nc1ccc2c(c1)OCO2	-9	3	21*	2	1	27*	6
CCCCOc1ccc(S(=O)(=O)NC(=O)C2(C)CCN2C(=O)Cc2cccs2)cc1 (stereo not given)	-7	6	87*	-1	4	-10	-6
C[C@H](O)[C@@H]1C(=O)N2CCc3c([nH]c4c(-c5ccc6c(c5)OCO6)cccc34)[C@@H]2C[C@@H]1N(C)C(=O)c1ccccc1F	-13	/	-61	-13	/	/	/
COC(=O)c1ccc(N)cc1O	0	3	0	1	6	/	/
C[C@@H]1CN([C@H](C)CO)C(=O)CCCn2nncc2CO[C@@H]1CN(C)C(=O)c1ccccc1	1	6	21*	0	-12	-1	-5
CN(C)c1ccc(N=Nc2ccccc2C(=O)OCC(=O)NC2CCCC2)cc1	1	18	20*	5	11	24*	-11
COc1ccc2nc(NC(=O)CCN3C(=S)NC(C)(C)CC3C)sc2c1 (stereo not given)	-7	-1	26*	2	13	24*	-11
COc1cccc(/C=N/NC(=O)C(=O)N/N=C/c2cccc(OC)c2O)c1O	3	-4	5	5	2	/	/
CCN(CC)c1ccc(C(NC(=O)C(C)C)c2ccc3cccnc3c2O)cc1 (stereo not given)	-4	-3	36*	-8	3	23*	-2
Cc1cc(C)n(-c2ccc([N+](=O)[O-])cc2)n1	5	-1	2	6	-14	/	/
CCCCCOc1ccc(Br)cc1CSC(=N)N	4	2	29*	3	-9	21*	-29
CC(=O)Nc1ccc(OCC(C)CN2CCC(C(O)(c3ccccc3)c3ccccc3)CC2)cc1 (stereo not given)	2	/	-42	2	/	/	/
Clc1ccc(-n2c(SCc3cccc4ccccc34)nnc2-c2ccccc2)cc1	2	/	-9	-1	/	/	/
Cc1ccc(/C(N)=N/OC(=O)CCc2ccccc2)cc1	1	6	20*	-2	7	-4	-6
O=C(CCN1C(=O)/C(=C/c2ccccc2Cl)SC1=S)NNC(=O)c1ccccc1O	-5	2	20*	1	1	30*	1	535nm interf DR=>122
COc1cc2c3c(c1)C(C)CC(C)(C)N3C(=O)C2=O (stereo not given)	-9	-5	24*	-2	2	13	4
Cc1ccc(CNC(=O)Cn2c(=O)n(CC(=O)N3CCCCC3)c(=O)c3sccc32)cc1	-6	8	6	-1	5	/	/
SMILES	PLCb3 inh	ARFGAP1 inhibitor	HGIII-sPLA2 inh	PLC-gamma1 inh	ASAP1 inh	sPLA2 confirm	BODIPY interf	others
CSCCC(NS(=O)(=O)c1ccc(Cl)cc1)C(=O)OCC(=O)N(C(C)C)C(C)C (stereo not given)	3	-9	-12	0	9	/	/
O=C(Nc1ccc2c(c1)OCO2)O[C@@H]1CC[C@@]23CCCN2C(=O)CCC[C@H]3C1	-1	/	-1	-1	/	/	/
CCn1c2ccccc2c2cc(NC(=O)COC(=O)c3cccc(F)c3F)ccc21	2	/	1	0	/	/	/
O=c1cc(-c2ccccc2F)oc2ccccc12	3	0	1	8	3	/	/
Fc1ccc2nc(Nc3nc4cc5c(cc4s3)OCCO5)sc2c1	-299	11	24*	-272	5	15	6.5*
CCOC(=O)NN1C(=O)c2ccccc2NC1c1ccc(OC)cc1 (stereo not given)	i	-4	21*	i	16	4	-6
Cc1ccc(O)c(CNc2nc3ccccc3n2C(C)C)c1	-1	4	-2	-1	3	/	/
CCOc1ccc2c(c1)-c1c(ssc1=S)C(C)(C)N2C	3	-1	36*	7	-8	46*	14*
CN(C)c1ccc(C(=O)NC2CCCCN(Cc3cccc(Cl)c3)C2=O)cc1 (stereo not given)	-7	/	-9	-7	/	/	/
CC(COc1ccccc1)CN1CCC(C(O)(c2ccccc2)c2ccccc2)CC1 (stereo not given)	5	/	-10	5	/	/	/
COc1ccc(N=Nc2nc(-c3ccccc3)c(-c3ccccc3)[nH]2)cc1	3	3	28*	0	14	30*	2	535nm interf DR=>122
COC(CNC(=O)c1ccc(N2CCC3(CC2)OCCO3)c([N+](=O)[O-])c1)OC	1	-5	23*	1	5	3	-9
S=C(NCc1ccco1)NCC(c1ccco1)N1CCCCC1 (stereo not given)	2	9	23*	5	15	27*	-9
COc1ccc(-c2nnc(SCc3c(F)cccc3F)n2N)cc1	3	/	-2	-2	/	/	/
CCOc1cccc(C2NC(=S)NC(C)=C2C(=O)Nc2ccccc2)c1 (stereo not given)	0	6	24*	2	0	16	-2
O=S(=O)(c1ccc(NC(=S)NN=Cc2ccccc2O)cc1)N1CCCCC1	-151	12	26*	-116	3	33*	9.8*
CCn1c(C)nc2cc(C(=O)NNC(=S)Nc3ccc(C)cc3)ccc21	-20	12	20*	-4	3	27*	1
COCc1[nH]nc2c1C(c1ccccc1)NC2=O (stereo not given)	2	-2	19	4	5	/	/
O=C(Nc1nc(-c2ccccc2)c(-c2ccccc2)s1)c1ccc(S(=O)(=O)N2CCCCC2)cc1	1	-5	23*	-2	12	-8	2
CCOc1ccc(NC(=O)CSc2ccc(-c3ccccn3)nn2)cc1	-6	-5	19*	6	8	-5	-22
O=C1c2ccccc2C(=O)c2c1cccc2N1CCOCC1	10	15	22*	4	1	32*	5	535nm interf DR=>122

Source: PubChem BioAssay
